According to ChEMBL document CHEMBL1155429, “Discovery of a biaryl cyclohexene carboxylic acid (MK-6892): a potent and selective high affinity niacin receptor full agonist with reduced flushing profiles in animals as a preclinical candidate” (J Med Chem, 2010):
pEC50, pIC50: −log10 of the molar value. The source made the active and inactive calls.

Key:
Rattus norvegicus [1] = assay: (§1) Half life in rat at 1.0 mg/kg, iv or 2 mg/kg, po; assay type: ADME, organism-based; conditions: in vivo
Procedure, shortened: (§2)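 PK: iv 1.0 mpk in DMSO/Tween-80/water (5:10:85) for rats, EtOH/PEG400/water (10:40:50) for dogs and monkeys; oral 2 mpk in 0.5% methylcellulose for rats and dogs.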

Rattus norvegicus [2] = assay: (§3) Bioavailability in rat at 1.0 mg/kg, iv or 2 mg/kg, po; assay type: ADME, organism-based; conditions: in vivo; procedure, shortened: as §2
Rattus norvegicus [3] = assay: (§4) Volume of distribution in rat at 1.0 mg/kg, iv or 2 mg/kg, po; assay type: ADME, organism-based; conditions: in vivo; procedure, shortened: as §2
[4] = target: Hydroxycarboxylic acid receptor 3 (Homo sapiens) (UniProt P49019); assay: Binding affinity to GPR109B
Canis lupus familiaris = organism: Canis lupus familiaris; assay: (§5) Agonist activity at dog nicotinic acid receptor by [35S]GTPgammaS binding assay; assay type: functional
Procedure, shortened: (§6)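 [35S]GTPγS exchange functional assay on membranes from cells expressing the dog NA receptor; full agonism judged relative to NA; EC50 determined.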

[5] = target: Hydroxycarboxylic acid receptor 1 (Homo sapiens) (UniProt Q9BXC0); assay: Binding affinity to GPR81
[6] = as §1; assay type: ADME, organism-based; conditions: in vivo; procedure, shortened: as §2
[7] = as §3; assay type: ADME, organism-based; conditions: in vivo; procedure, shortened: as §2
[8] = as §4; assay type: ADME, organism-based; conditions: in vivo; procedure, shortened: as §2
[9] = Clearance in rat at 1.0 mg/kg, iv or 2 mg/kg, po; assay type: ADME, organism-based; conditions: in vivo; procedure, shortened: as §2
Canis familiaris [10] = assay: Antilipolytic activity in po dosed dog assessed as drug concentration causing maximum reduction plasma free fatty acids levels; assay type: functional, Canis lupus familiaris
Procedure, shortened: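 Dose-based dog measure: dose producing maximal plasma FFA suppression after oral dosing in fasted conscious dogs, read from oral dose-ranging FFA data.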

Rattus norvegicus [11] = assay: Toxicity in ip dosed rat assessed as induction of induction of flushing-mediated vasodilation in ears by laser doppler flowmetry; assay type: functional
Rattus norvegicus [12] = assay: Antilipolytic activity in po dosed rat assessed as reduction plasma free fatty acids levels
Mus musculus [13] = assay: Antilipolytic activity in wild-type C57BL/6 mouse assessed as reduction plasma free fatty acids levels at 100 mg/kg, po after 15 mins; assay type: functional; parameters: scale not given: the % may be the effect or the level left
Procedure, shortened: (§7)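 Fed wild-type or NA receptor null mice on C57Bl/6 background dosed orally at 100 mpk; blood drawn 15 min postdose for plasma FFA and compound blood level; n = 8/group.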

[14] = Toxicity in po dosed dog assessed as Cmax at which threshold dose of vasodilation occurs in ears by spectrocolorimetry; assay type: organism-based, Canis lupus familiaris; conditions: in vivo, read-out: Activity
Procedure, shortened: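 Oral dosing in conscious dogs; Cmax(TDV) = average maximal blood compound level at the threshold dose for vasodilation, which was assessed by ear spectrocolorimetry.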

Canis familiaris [15] = assay: Antilipolytic activity in po dosed dog assessed as reduction plasma free fatty acids levels; conditions: Canis lupus familiaris
Canis familiaris [16] = assay: Toxicity in po dosed dog assessed as threshold dose at which induction of flushing-mediated-vasodilation occurs in ears by spectrocolorimetry; assay type: functional, Canis lupus familiaris
Procedure, shortened: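 Conscious dogs dosed orally; flushing scored by ear spectrocolorimetry plus vocal and physical agitation; threshold dose = dose causing vasodilation in a subset of animals.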

Mus musculus [17] = assay: Antilipolytic activity in NA-receptor null C57BL/6 mouse assessed as reduction plasma free fatty acids levels at 100 mg/kg, po after 15 mins; assay type: functional, organism-based; parameters: dose 100 mg/kg; procedure, shortened: as §7
[18] = Clearance in dog at 1.0 mg/kg, iv or 2 mg/kg, po; assay type: ADME, organism-based, Canis lupus familiaris; conditions: in vivo; procedure, shortened: as §2
[19] = Half life in dog at 1.0 mg/kg, iv or 2 mg/kg, po; assay type: ADME, organism-based, Canis lupus familiaris; conditions: in vivo; procedure, shortened: as §2
[20] = Volume of distribution in dog at 1.0 mg/kg, iv or 2 mg/kg, po; assay type: ADME, organism-based, Canis lupus familiaris; conditions: in vivo; procedure, shortened: as §2
[21] = Bioavailability in dog at 1.0 mg/kg, iv or 2 mg/kg, po; assay type: ADME, organism-based, Canis lupus familiaris; conditions: in vivo; procedure, shortened: as §2
[22] = Half life in mouse at 1.0 mg/kg, iv or 2 mg/kg, po; assay type: ADME, organism-based; conditions: in vivo
[23] = Volume of distribution in rhesus monkey at 1.0 mg/kg, iv or 2 mg/kg, po; assay type: ADME, organism-based, Macaca mulatta; conditions: in vivo; procedure, shortened: as §2
[24] = Drug level in wild-type C57BL/6 mouse blood at 100 mg/kg, po after 15 mins; assay type: ADME, organism-based; parameters: dose 100 mg/kg, route oral; procedure, shortened: as §7
Cytochrome P450 2C9 = Cytochrome P450 2C9 (Homo sapiens, UniProt P11712); assay: Inhibition of CYP2C9; assay type: ADME
[25] = Clearance in rhesus monkey at 1.0 mg/kg, iv or 2 mg/kg, po; assay type: ADME, organism-based, Macaca mulatta; conditions: in vivo; procedure, shortened: as §2
[26] = Half life in rhesus monkey at 1.0 mg/kg, iv or 2 mg/kg, po; assay type: ADME, organism-based, Macaca mulatta; conditions: in vivo; procedure, shortened: as §2
[27] = Drug level in NA-receptor null C57BL/6 mouse blood at 100 mg/kg, po after 15 mins; assay type: ADME, organism-based; parameters: dose 100 mg/kg, route oral; procedure, shortened: as §7
[28] = Volume of distribution in mouse at 1.0 mg/kg, iv or 2 mg/kg, po; assay type: ADME, organism-based; conditions: in vivo
Rattus norvegicus [29] = assay: Toxicity in rat assessed as induction of induction of flushing-mediated vasodilation in ears at 100 mg/kg, sc by laser doppler flowmetry; assay type: functional, organism-based; parameters: dose 100 mg/kg
Procedure, shortened: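 Anesthetized rats dosed subcutaneously in a dose-ranging study; ear blood perfusion monitored by laser Doppler flowmetry; n ≥ 5 per group.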

[30] = as §5; assay type: functional, Canis lupus familiaris; procedure, shortened: as §6
Canis familiaris [31] = assay: Antilipolytic activity in dog assessed as reduction plasma free fatty acids levels at 100 mg/kg, po; assay type: functional, Canis lupus familiaris; parameters: scale not given: the % may be the effect or the level left
Procedure, shortened: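 Fasted conscious dogs dosed orally; plasma FFA followed over time relative to baseline; n = 3-7 per group.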

Cytochrome P450 2D6 = Cytochrome P450 2D6 (Homo sapiens, UniProt P10635); assay: Inhibition of CYP2D6; assay type: ADME
Procedure, shortened: (§8)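 CYP2C8, 2D6 and 3A4 inhibition measured as IC50.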

Rattus norvegicus [32] = assay: Antilipolytic activity in rat assessed as reduction plasma free fatty acids levels at 100 mg/kg, po; assay type: functional; parameters: scale not given: the % may be the effect or the level left
Procedure, shortened: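 Conscious rats dosed orally, dose range 1–100 mpk; plasma FFA measured over 4 h and expressed relative to t = 0 level; n ≥ 5 per group.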

Rattus norvegicus [33] = assay: Toxicity in rat assessed as flushing-mediated vasodilation at 100 mg/kg, ip by laser doppler flowmetry; assay type: functional, organism-based; parameters: dose 100 mg/kg
Cytochrome P450 2C8 = target: T1, Cytochrome P450 2C8 (Homo sapiens, UniProt P10632); assay: Inhibition of CYP2C8; assay type: ADME; procedure, shortened: as §8
T1 sequence (P10632 whole entry): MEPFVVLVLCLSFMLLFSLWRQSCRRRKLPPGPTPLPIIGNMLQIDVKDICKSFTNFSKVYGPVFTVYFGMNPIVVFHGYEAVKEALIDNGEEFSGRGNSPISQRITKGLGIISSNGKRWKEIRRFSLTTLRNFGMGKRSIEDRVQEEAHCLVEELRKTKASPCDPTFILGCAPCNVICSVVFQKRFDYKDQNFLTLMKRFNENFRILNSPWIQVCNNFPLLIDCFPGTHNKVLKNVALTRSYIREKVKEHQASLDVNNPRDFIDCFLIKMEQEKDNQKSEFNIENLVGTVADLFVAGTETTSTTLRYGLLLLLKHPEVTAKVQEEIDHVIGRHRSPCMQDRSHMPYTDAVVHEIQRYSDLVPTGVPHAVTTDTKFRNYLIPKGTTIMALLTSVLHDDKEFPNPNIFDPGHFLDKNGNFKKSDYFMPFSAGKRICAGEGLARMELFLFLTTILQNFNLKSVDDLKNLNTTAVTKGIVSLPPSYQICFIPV

[34] = Bioavailability in rhesus monkey at 1.0 mg/kg, iv or 2 mg/kg, po; assay type: ADME, organism-based, Macaca mulatta; conditions: in vivo; procedure, shortened: as §2
Rattus norvegicus [35] = assay: Toxicity in rat assessed as induction of flushing-mediated vasodilation in ears at 100 mg/kg, sc by laser doppler flowmetry; conditions: in vivo
Rattus norvegicus [36] = assay: Plasma concentration in rat at 100 mg/kg, ip; assay type: ADME, organism-based; parameters: dose 100 mg/kg, route intraperitoneal; conditions: in vivo
[37] = Clearance in mouse at 1.0 mg/kg, iv or 2 mg/kg, po; assay type: ADME, organism-based; conditions: in vivo
[38] = Bioavailability in mouse at 1.0 mg/kg, iv or 2 mg/kg, po; assay type: ADME, organism-based; conditions: in vivo

Hydroxycarboxylic acid receptor 3 (Homo sapiens), sequence (P49019 whole entry): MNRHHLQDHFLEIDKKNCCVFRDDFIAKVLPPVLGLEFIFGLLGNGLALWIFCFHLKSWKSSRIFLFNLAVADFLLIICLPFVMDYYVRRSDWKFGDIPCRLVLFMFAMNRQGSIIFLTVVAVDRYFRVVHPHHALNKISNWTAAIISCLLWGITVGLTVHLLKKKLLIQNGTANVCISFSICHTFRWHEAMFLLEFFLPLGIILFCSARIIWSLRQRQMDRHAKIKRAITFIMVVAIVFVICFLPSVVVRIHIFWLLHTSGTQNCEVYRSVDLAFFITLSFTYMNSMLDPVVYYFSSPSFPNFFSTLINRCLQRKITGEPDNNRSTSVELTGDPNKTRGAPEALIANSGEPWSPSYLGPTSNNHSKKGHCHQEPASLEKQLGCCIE
Hydroxycarboxylic acid receptor 1 (Homo sapiens), sequence (Q9BXC0 whole entry): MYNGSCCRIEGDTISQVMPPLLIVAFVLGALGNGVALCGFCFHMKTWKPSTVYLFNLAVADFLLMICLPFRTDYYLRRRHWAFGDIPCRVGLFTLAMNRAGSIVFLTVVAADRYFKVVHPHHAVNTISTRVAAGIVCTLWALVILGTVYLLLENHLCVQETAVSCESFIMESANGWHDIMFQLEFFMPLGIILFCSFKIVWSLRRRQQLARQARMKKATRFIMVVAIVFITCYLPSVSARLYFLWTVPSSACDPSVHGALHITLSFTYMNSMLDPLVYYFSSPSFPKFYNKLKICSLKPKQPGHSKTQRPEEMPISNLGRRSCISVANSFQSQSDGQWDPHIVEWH
Cytochrome P450 2C9, sequence (P11712 whole entry): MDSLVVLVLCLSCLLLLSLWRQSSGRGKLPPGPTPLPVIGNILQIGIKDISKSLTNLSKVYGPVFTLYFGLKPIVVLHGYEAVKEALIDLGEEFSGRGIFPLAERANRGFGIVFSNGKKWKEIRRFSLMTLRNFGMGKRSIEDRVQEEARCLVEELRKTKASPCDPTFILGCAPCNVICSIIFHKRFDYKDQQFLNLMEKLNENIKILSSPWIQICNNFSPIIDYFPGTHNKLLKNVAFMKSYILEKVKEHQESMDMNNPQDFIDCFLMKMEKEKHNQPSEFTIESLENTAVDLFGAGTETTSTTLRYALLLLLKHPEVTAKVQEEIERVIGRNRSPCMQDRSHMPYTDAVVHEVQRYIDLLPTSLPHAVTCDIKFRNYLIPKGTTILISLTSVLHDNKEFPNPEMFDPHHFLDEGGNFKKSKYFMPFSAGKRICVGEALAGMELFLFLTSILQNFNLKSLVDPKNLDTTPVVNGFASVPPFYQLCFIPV
Cytochrome P450 2D6, sequence (P10635 whole entry): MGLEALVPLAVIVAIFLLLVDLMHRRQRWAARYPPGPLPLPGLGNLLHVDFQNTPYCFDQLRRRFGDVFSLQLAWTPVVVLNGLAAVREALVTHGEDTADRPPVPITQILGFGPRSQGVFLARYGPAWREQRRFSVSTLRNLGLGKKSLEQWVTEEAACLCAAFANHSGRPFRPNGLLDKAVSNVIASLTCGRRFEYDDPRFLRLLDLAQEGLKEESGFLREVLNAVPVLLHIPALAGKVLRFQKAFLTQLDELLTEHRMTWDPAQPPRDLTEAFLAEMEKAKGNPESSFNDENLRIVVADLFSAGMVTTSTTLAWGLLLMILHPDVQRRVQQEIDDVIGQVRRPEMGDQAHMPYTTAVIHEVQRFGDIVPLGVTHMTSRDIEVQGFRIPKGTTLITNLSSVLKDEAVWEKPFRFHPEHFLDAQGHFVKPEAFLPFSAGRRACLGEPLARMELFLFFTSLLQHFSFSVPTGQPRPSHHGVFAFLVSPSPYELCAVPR

CC(Cc1nc(-c2ccc(O)cn2)no1)C(=O)NC1=C(C(=O)O)CCCC1 (single isomer, unassigned; enantiomer B) [listing 1 of 2 here]
t1/2 (Rattus norvegicus [1]): 4.1 h | F (Rattus norvegicus [2]): 23% | Vd (Rattus norvegicus [3]): 0.25 L/kg

O=C(CCc1nc(-c2ccc(O)cn2)no1)Nc1ccccc1C(=O)O
Activity [4]: inactive | Activity (Canis lupus familiaris): Active | Activity [5]: inactive

CC(Cc1nc(-c2ccc(O)cn2)no1)C(=O)NC1=C(C(=O)O)CCCC1 (single isomer, unassigned; enantiomer B) [listing 2 of 2 here]
Activity [4]: inactive | Activity (Canis lupus familiaris): Active | Activity [5]: inactive

CC(Cc1nc(-c2ccc(O)cn2)no1)C(=O)NC1=C(C(=O)O)CCCC1 (single isomer, unassigned) [listing 1 of 2 here]
half-life [6]: 3.6 h | bioavailability [7]: 19% | Vd [8]: 0.21 L/kg | clearance [9]: 1.1 mL/min/kg

O=C(O)c1cccnc1 [NIACIN]
Activity (Canis familiaris [10]): 6 mg/kg | Activity (Rattus norvegicus [11]): 9.4 µM | pEC50 (Rattus norvegicus [12]): 5.66 | Activity (Mus musculus [13]): 43% | Cmax [14]: 14.6 µM | pEC50 (Canis familiaris [15]): 5.57 | Activity (Canis familiaris [16]): 3 mg/kg | Activity (Mus musculus [17]): inactive

O=C(CCc1nc(-c2ccc(O)cn2)no1)NC1=C(C(=O)O)CCCC1
Activity [4]: inactive | half-life [6]: 2 h | bioavailability [7]: 22% | clearance [18]: 1.3 mL/min/kg | Activity (Canis lupus familiaris): Active | Activity [5]: inactive | Vd [8]: 0.11 L/kg | clearance [9]: 2 mL/min/kg | half-life [19]: 2.1 h | Vd [20]: 0.18 L/kg | bioavailability [21]: 33%

CC(C)(Cc1nc(-c2ccc(O)cn2)no1)C(=O)NC1=C(C(=O)O)CCCC1
half-life [22]: 6.4 h | Vd [23]: 0.08 L/kg | concentration at 0.25 h [24]: 229 µM | pIC50 (Cytochrome P450 2C9): 4.41 | Activity (Canis familiaris [10]): 10 mg/kg | Activity [4]: inactive | Activity (Rattus norvegicus [11]): 560 µM | clearance [25]: 0.4 mL/min/kg | half-life [6]: 4.3 h | half-life [26]: 4.9 h | concentration at 0.25 h [27]: 148 µM | bioavailability [7]: 24% | Vd [28]: 0.2 L/kg | pEC50 (Rattus norvegicus [12]): 4.17 | Activity (Rattus norvegicus [29]): Toxic | clearance [18]: 1.8 mL/min/kg | pEC50 [30]: 5.89 | Activity (Mus musculus [13]): 36% | Activity (Canis familiaris [31]): 85% | Activity [5]: inactive | pIC50 (Cytochrome P450 2D6): < 4.00 | Cmax [14]: 182 µM | pEC50 (Canis familiaris [15]): 4.78 | Activity (Rattus norvegicus [32]): 85% | Activity (Canis familiaris [16]): 100 mg/kg | Activity (Rattus norvegicus [33]): Toxic | Vd [8]: 0.15 L/kg | pIC50 (Cytochrome P450 2C8): < 4.00 | bioavailability [34]: 14% | Activity (Rattus norvegicus [35]): Toxic | concentration (Rattus norvegicus [36]): 555 µM | clearance [37]: 1.3 mL/min/kg | clearance [9]: 0.4 mL/min/kg | half-life [19]: 7.6 h | Vd [20]: 0.27 L/kg | bioavailability [21]: 90% | Activity (Mus musculus [17]): inactive | bioavailability [38]: 45%

CC(Cc1nc(-c2ccc(O)cn2)no1)C(=O)NC1=C(C(=O)O)CCCC1 (single isomer, unassigned) [listing 2 of 2 here]
Activity [4]: inactive | Activity (Canis lupus familiaris): Active | Activity [5]: inactive
